This note sets out measurements from PubChem BioAssay AID624177 (Southern Research Specialized Biocontainment Screening …, 2012).

Structures are written as SMILES. Calls of active or inactive are those of the source.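 How the source made its calls: active means inhibition of 30% or more at any tested concentration; inactive means the rest.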

This assay has as its target M18 aspartyl aminopeptidase (Plasmodium falciparum). The experiment in a line: inhibition of P. falciparum M18 aminopeptidase – biochemical, QFRET fluorogenic substrate, set 2, dose response (AID 624177). Particulars: recombinant PfM18AAP, H-Glu-NHMec fluorogenic substrate cleavage; for inhibition: at 100 µM (top of the series). Summed up:
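Test system: recombinant PFM18AAP enzyme; quantity: enzyme at 5 µg/mL final; times: 90 min reaction, room temperature; replication: triplicate; controls: no-enzyme background control; medium: pH 7.5 Tris, 2 mM CoCl2, 2% DMSO; compound dosing: 10 concentrations, 1:2 steps, 100–0.2 µM; reagent: fluorogenic H-Glu-NHMec peptide substrate at 0.1 mM final; signal: fluorescence at 370/460 nm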

Regarding `COc1ccc(CCNC(=O)c2cc(C)ccc2N)cc1OC`, the inhibition entry is “inactive”.
In general, IC50 refers to the point on the concentration scale where inhibition reaches its midpoint. As to `Oc1ccc(C2CCN(c3ccnc4ccccc34)CC2)cc1O`, the concentration for half-maximal inhibition (IC50) is 4.6 µM.
As for `COc1cc(Br)c(CCNc2ccnc3ccccc23)cc1OC`, the inhibition entry was “inactive”.
Take `CN(CCc1ccc(O)c(O)c1)c1c2ccccc2nc2ccccc12`: the concentration for half-maximal inhibition (IC50) is 30 µM.
Regarding `COc1ccc(CCN(C)c2ccnc3c(F)cccc23)cc1OC`, the inhibition result is “inactive”.
On the same count and under the same terms, the entry for `COc1ccc(CCCN(C)c2c3ccccc3nc3ccccc23)cc1OC` is “inactive”.
With `CC(C)(CNc1ccnc2ccccc12)c1ccc(O)c(O)c1`, the half-inhibitory concentration (IC50) is 47.6 µM.
Turning to `COc1ccc(CCNc2ccnc3c(F)cccc23)cc1OC`, the inhibition result was “inactive”.
Take `COc1ccc(CCNc2ccnc3cc(Cl)ccc23)cc1OC`: the inhibition entry was “inactive”.
`CN(CCc1ccc(O)c(O)c1)c1ccnc2cc(Cl)ccc12`: the half-maximal inhibitory concentration (IC50) was 8.46 µM.
Still for that read-out and setting: the figure for `CN(CCCc1ccc(O)c(O)c1)c1ccnc2ccccc12` is 10.3 µM.
Take `COc1ccc(CCNc2cc(C)nc3ccccc23)cc1OC`: the inhibition entry was “inactive”.
With `CCN(CCc1ccc(O)c(O)c1)c1c2ccccc2nc2ccccc12`, the IC50 was 16.9 µM.
Consider `Nc1c2ccccc2nc2ccccc12`, for which the inhibition result was “inactive”.
Take `COc1ccc(CCN(C)c2ncnc3ccccc23)cc1OC`: the inhibition entry was “inactive”.
Turning to `Oc1ccc(CCNc2ccnc3c(F)cccc23)cc1O`, the IC50 is 9.8 µM.
With `COc1ccc(CCN(C)c2c3ccccc3nc3ccccc23)cc1OC`, the inhibition entry was “inactive”.
For `COc1ccc(CCNc2ccnc3c(C)cccc23)cc1OC`, the inhibition entry was “inactive”.
With `COc1ccc(CCCNc2c3c(nc4ccccc24)CCCC3)cc1OC`, the inhibition result is “inactive”.
Same read-out and setting: the entry for `COc1cc(Br)c(CCNc2c3ccccc3nc3ccccc23)cc1OC` is “inactive”.
`COc1ccc(CCN(C)c2cc(C)nc3ccccc23)cc1OC`: the inhibition entry is “inactive”.
As to `CN(CCc1ccc(O)c(O)c1)c1ncnc2ccccc12`, the half-maximal inhibitory concentration (IC50) was 7.69 µM.
For `CCOc1ccc2nccc(N(C)CCc3ccc(OC)c(OC)c3)c2c1`, the inhibition entry is “inactive”.
For `Oc1cccc(CCNc2ccnc3ccccc23)c1O`, the half-inhibitory concentration (IC50) was 16.5 µM.
As to `CCOc1ccc2nccc(NCCc3ccc(OC)c(OC)c3)c2c1`, the inhibition result was “inactive”.
As to `COc1ccc(CCNc2ncnc3ccccc23)cc1OC`, the inhibition entry was “inactive”.
`Clc1c2c(nc3ccccc13)CCCC2`: the inhibition entry is “inactive”.
As for `Oc1ccc(CCCNc2c3c(nc4ccccc24)CCCC3)cc1O`, the 50% inhibitory concentration (IC50) is 10.8 µM.
With `CCN(CCc1ccc(OC)c(OC)c1)c1c2ccccc2nc2ccccc12`, the inhibition result is “inactive”.
As to `CN(CCc1ccc(O)c(O)c1)c1ccnc2c(F)cccc12`, the concentration for half-maximal inhibition (IC50) is 8.76 µM.
On to `Oc1ccc(C2CCN(c3ccnc4ccccc34)C2)cc1O` (centres undefined), for which the IC50 is 6.55 µM.
On the same count and under the same terms, the figure for `Cc1cc(N(C)CCc2ccc(O)c(O)c2)c2ccccc2n1` is 11.9 µM; for `Cc1cccc2c(NCCc3ccc(O)c(O)c3)ccnc12` it is 14.5 µM; for `CC(Cc1ccc(O)c(O)c1)Nc1ccnc2ccccc12` (centres undefined) it is 16.6 µM.
For `COc1ccc(CCN(C)c2ccnc3cc(Cl)ccc23)cc1OC`, the inhibition result was “inactive”.
Take `Cc1cccc2c(N(C)CCc3ccc(O)c(O)c3)ccnc12`: the IC50 is 11.9 µM.
Take `Oc1ccc(CCNc2ccnc3cc(Cl)ccc23)cc1O`: the IC50 is 14.8 µM.
On to `COc1ccc(C2CCN(c3ccnc4ccccc34)C2)cc1OC` (centres undefined), for which the inhibition entry was “inactive”.
With `COc1ccc(CCNc2c3c(nc4ccc(C)cc24)CCCC3)cc1OC`, the inhibition result was “inactive”.
Turning to `CN(CCCc1ccc(O)c(O)c1)c1c2ccccc2nc2ccccc12`, the IC50 was 40.1 µM.
For the molecule `COc1ccc(CCN(C)c2ccnc3c(C)cccc23)cc1OC`, the inhibition result was “inactive”.
The same measure, in the same setting: for `COc1ccc(C2CCN(c3ccnc4ccccc34)CC2)cc1OC` the value was “inactive”; for `COc1cc(Br)c(CCNc2c3c(nc4ccccc24)CCCC3)cc1OC`, “inactive”.
For the molecule `Oc1ccc(C2CCCN(c3ccnc4ccccc34)C2)cc1O` (centres undefined), the 50% inhibitory concentration (IC50) was 7.32 µM.
